Experimental data gathered from unrelated publications.
Protocols differ between the studies behind these lines.
Target: Dual specificity protein kinase CLK2 (CLK2, Homo sapiens, UniProt P49760)

For `CCCS(=O)(=O)Nc1ccc(F)c(C(=O)c2c[nH]c3ncc(-c4ccc(Cl)cc4)cc23)c1F`, the inhibition was under 10% (enzyme activity; inhibitor; 1 µM).
The ΔTm of `Cn1c2c(Cl)c(Cl)ccc2c2cn[nH]c(=O)c21` is reported as 2 °C (thermal stability; DSF; 10 µM).
`O=C(CSc1nc2nccnc2c(=O)n1CCc1ccccc1)Nc1nccs1` gave an inhibition of 15% (enzyme activity; inhibitor; 10 µM).
For `Cc1sc(C(=O)NC2COC2)cc1-n1cc(NC(=O)Nc2c(F)cccc2Cl)cn1`, the remaining activity was 100% (enzyme activity; inhibitor; 10 µM).
With `COc1cccc2c(NCc3ccccc3)nc(-n3c(N)nc4ccccc43)nc12` the inhibition was -12.9% (target engagement in cells; inhibitor; chemoproteomics; 20 mM).
`CC(C)CC(=O)N1CCc2nc(-c3ccc(Br)cc3)nc(N(C)Cc3ccccc3)c2C1` gave a remaining binding of 100% (cell-free assay; competition with immobilised ligand; 0.1 µM).
The remaining activity of `CC(C)(C)c1nc2c(s1)c1nc(N)ncc1c1ccc(NS(=O)(=O)c3c(F)cccc3F)c(F)c12` is reported as 90% (enzyme activity; inhibitor; radiometric; 1 µM).
For `Cn1c2c(c3ccc(Cl)c(Cl)c31)C(C#N)C1(CCCC1)NC2=O` (stereo not shown), the ΔTm was 1.7 °C (thermal stability; DSF; 10 µM).
With `Cc1cnc(NC2CCOCC2)nc1-n1cnc(C(=O)NC(CN)c2cc(F)cc(Cl)c2)c1` (stereo not shown) the remaining activity was 78% (enzyme activity; inhibitor; radiometric; 1 µM).
For `CCC1(CC)NC(=O)c2c(c3ccc(Cl)c(Cl)c3n2C)C1C#N` (stereo not shown), the ΔTm was 1.3 °C (thermal stability; DSF; 10 µM).
The remaining signal of `Cc1ccc(NC(=O)c2ccc(C)c(C(F)(F)F)c2)cc1C#Cc1nn(C2CCC(O)CC2)c2ncnc(N)c12` (stereo not shown) is reported as 47% (cell-free assay; 10 µM).
`FC(F)(F)Oc1cccc(-c2cnc3ccc(-c4ccncc4)nn23)c1` gave an activity vs control of 0.675% (enzyme activity; inhibitor; radiometric; 1 µM).
The remaining activity of `Cc1ccc(C(=O)Nc2ccc(CN3CCN(C)CC3)c(C(F)(F)F)c2)cc1C#Cc1cnc2cccnn12` is reported as 94% (enzyme activity; inhibitor; 23.5 nM).
`Clc1ccc(Nc2nnc(Cc3ccncc3)c3ccccc23)cc1` has a remaining signal of 87.6% (cell-free assay; 0.5 µM).
`CC(C)(O)[C@H]1CC[C@H](Nc2ccc3ncc(-c4cccc(C(F)(F)F)c4)n3n2)CC1` gave a remaining activity of 15.8% (enzyme activity; inhibitor; 1 µM).
`Cn1cnc(Br)c1C1=CN(c2ncnc3[nH]cnc23)CCS1` has an inhibition of 46.1% (enzyme activity; inhibitor; radiometric; 50 nM).
The remaining binding of `COc1ccc2cc(OCC3(C(=O)O)CN(C(=O)c4ccc(F)cc4)C3)ccc2c1` is reported as 100% (cell-free assay; competition with immobilised ligand; 1 µM).
With `COc1cc(Cl)c(C(=O)N[C@@H](CN[C@H]2CC[C@@H](N)CC2)Cc2ccc(C#N)cc2)cc1-c1ccc(CN[C@H](C)c2ccc(C)cc2)o1` the remaining activity was 92% (enzyme activity; inhibitor; 1 µM).
The remaining signal of `O=C1NC(=O)c2cc(Nc3ccc(F)cc3)c(Nc3ccc(F)cc3)cc21` is reported as 88.1% (cell-free assay; 0.5 µM).
With `CN1CC(Oc2cnc(C#N)cc2-c2ccn3nc(NC(=O)C4CC4)cc3c2)C1` the inhibition was 1% (enzyme activity; inhibitor; 1 µM).
`CN(C)C1CCN(CC#Cc2nn(C3CCCC3)c3nc(NCc4ccccc4)ncc23)C1` (stereo not shown) gave an inhibition of 11% (enzyme activity; inhibitor; FRET; 1 µM).
`COc1cc2ncnc(Nc3ccc(Oc4ccccc4)cc3C)c2cc1OC` gave an inhibition of 0% (enzyme activity; inhibitor; 1 µM).
`FC(F)c1nc2ccccc2n1-c1nc(N2CCOCC2)nc(N2CCOCC2)n1` has a remaining activity of 85% (enzyme activity; inhibitor; 10 µM).
The ΔTm of `CCN1CCC2(CC1)NC(=O)c1c(c3ccc(Cl)c(Cl)c3n1C)C2C#N` (racemic) is reported as 1.4 °C (thermal stability; DSF; 10 µM).
With `CC(C1CC1)n1cnc2c(NCc3cccc(C(F)(F)F)c3)nc(NCCN(C)C)nc21` (stereo not shown) the inhibition was over 50% (enzyme activity; inhibitor; 5 µM).
The remaining binding of `CC(=O)Nc1c(C(C)=O)c(=O)n(C)c2nc(-c3ccc(Cl)cc3Cl)c(-c3ccc(Cl)cc3)cc12` is reported as 100% (cell-free assay; competition with immobilised ligand; 1 µM).
For `CCCCNc1ncc2c(-c3ccc(F)cc3)nn(C[C@H]3CC[C@H](N)CC3)c2n1`, the inhibition was 46.4% (target engagement in cells; inhibitor; chemoproteomics; 20 mM).
`O=C(NCc1ncc(C(F)(F)F)cc1Cl)c1ccc2c(c1)C1(CCS(=O)(=O)CC1)[C@H](C1CC1)N2S(=O)(=O)c1ccc(F)cc1` gave a remaining binding of 100% (cell-free assay; competition with immobilised ligand; 1 µM).
For `N#CCCc1ccc2c(c1)-c1[nH]c3ccc([N+](=O)[O-])cc3c1CC(=O)N2`, the remaining signal was 104% (cell-free assay; 0.5 µM).
`COc1cc(-c2cn(C3CCc4c(F)cccc4N(CC(F)(F)F)C3=O)nn2)ccc1-n1cnc(C)c1` (stereo not shown) has a remaining binding of 100% (cell-free assay; competition with immobilised ligand; 1 µM).
`COc1cc(Nc2cnc(C#N)c(O[C@H](C)CN(C)C)n2)ncc1-c1cnn(C)c1` gave a remaining activity of 95% (enzyme activity; inhibitor; radiometric; 1 µM).
`CCOCCn1cc(C(=O)Nc2ccc(-n3nc(-c4cccnc4)cc3C(F)(F)F)cn2)ccc1=O` has a remaining binding of 86% (cell-free assay; competition with immobilised ligand; 1 µM).
`C#Cc1cccc(Nc2ncnc3cc(OCCOC)c(OCCOC)cc23)c1` has a remaining signal of 93.4% (cell-free assay; 0.5 µM).
With `COCCOc1nc(-c2ccc(Cl)nc2)nc2c1CN(C(=O)c1ncn3ccccc13)CC2` the remaining binding was 100% (cell-free assay; competition with immobilised ligand; 0.1 µM).
The ΔTm of `CC1(C)NC(=O)c2[nH]c3c(Cl)c(Cl)ccc3c2C1C#N` (stereo not shown) is reported as 2.7 °C (thermal stability; DSF; 10 µM).
The remaining binding of `CCCOc1ccc([C@H]2[C@H](C(=O)O)[C@@H](c3ccc4c(c3)OCO4)CN2CC(=O)Nc2c(CC)cccc2CC)cc1` is reported as 91% (cell-free assay; competition with immobilised ligand; 1 µM).
For `Oc1cccc(-c2nc(N3CCOCC3)c3oc4ncccc4c3n2)c1`, the remaining activity was 25% (enzyme activity; inhibitor; 10 µM).
